In ChEMBL document CHEMBL1129265, “Synthesis and characterization of pseudopeptide bradykinin B2 receptor antagonists containing the 1,3,8-triazaspiro[4.5]decan-4-one ring system” (J Med Chem, 1996):

What was measured:
B2 bradykinin receptor = target: T1, B2 bradykinin receptor (Homo sapiens, UniProt P30411); assay: Affinity to human Bradykinin receptor B2 in CHO cell membranes determined by displacement of [3H]-NPC 17731
T1 sequence (P30411 whole entry): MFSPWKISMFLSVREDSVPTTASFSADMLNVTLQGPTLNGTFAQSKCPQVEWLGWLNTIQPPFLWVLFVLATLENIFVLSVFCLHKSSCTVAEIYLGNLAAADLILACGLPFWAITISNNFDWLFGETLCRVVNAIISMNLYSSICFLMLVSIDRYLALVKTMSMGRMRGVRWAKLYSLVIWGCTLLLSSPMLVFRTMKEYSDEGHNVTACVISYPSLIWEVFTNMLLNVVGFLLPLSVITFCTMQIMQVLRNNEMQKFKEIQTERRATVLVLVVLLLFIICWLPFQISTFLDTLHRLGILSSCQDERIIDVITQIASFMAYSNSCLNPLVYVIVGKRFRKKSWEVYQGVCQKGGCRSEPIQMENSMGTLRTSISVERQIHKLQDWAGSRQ
Method in brief: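 Membranes from CHO/K cells transfected with human B2 receptor, grown in Ham's F12 with 10% FBS and 500 ug/mL G418. Buffer: 25 mM TES, 1 mM 1,10-phenanthroline, pH 6.8, with bacitracin and 0.1% BSA. Competition versus [3H]NPC-17731, 15 pM final. 1 uM bradykinin defines nonspecific binding. 90 min at 25 °C, then filtration on PEI-soaked GF/B and scintillation counting. n=3.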

Rattus norvegicus = organism: Rattus norvegicus; assay: Pharmacological profile in bradykinin induced assay in rats ([…] in rats); format: functional
Method in brief: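 Anesthetized Sprague–Dawley rats, carotid mean arterial pressure, jugular iv dosing, tracheotomy. After 30 min stabilization, three bradykinin injections (12 ug/kg iv, 5 min apart) set baseline hypotension. Test agent is given iv 10–15 min later, followed 5 min after by bradykinin challenge. Successive increasing doses give a cumulative dose–response; ED50 reported, n=4.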

Oryctolagus cuniculus = organism: Oryctolagus cuniculus; assay: Pharmacological profile in bradykinin induced assay in rabbits ([…]); format: functional
Method in brief: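 Male New Zealand white rabbits, 1.5–2.0 kg, acepromazine premedicated, pentobarbital anesthetized. Carotid catheter records mean arterial pressure continuously. Three bolus bradykinin doses (1 ug/kg iv) set baseline. Antagonist in saline is then given iv at rising doses (0.03–1000 ug/kg), each followed after 5 min by a bradykinin bolus. Percent inhibition of hypotension per animal; ED50 by probit; n=4.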

| Structure (SMILES) | Ki (B2 bradykinin receptor) [nM] | ED50 (Rattus norvegicus) [mg/kg] | ED50 (Oryctolagus cuniculus) [mg/kg] |
| --- | --- | --- | --- |
| CCCN1CN(CC(C)=O)C(=O)C12CCN(C)CC2 | 27 | – | – |
| CC(=O)CN1CN(CCc2ccccc2)C2(CCN(C)CC2)C1=O | 0.15 | – | – |
| CC(=O)CN1CN(CC2CCCCC2)C2(CCN(C)CC2)C1=O | 6.8 | – | – |
| CC(=O)CN1CN(C2CCCCC2)C2(CCN(C)CC2)C1=O | 0.57 | 0.6 | 0.0086 |
| CC(=O)CN1CN(c2ccccc2)C2(CCN(C)CC2)C1=O | 7.7 | 0.4 | 0.0221 |
| CC(=O)CN1CN(c2ccc(C)cc2)C2(CCN(C)CC2)C1=O | 6.3 | – | – |
